Assay outcomes: PubChem BioAssay, Broad Institute
INS-1E ATP HTS = INS-1E beta cell protection from cytokine death; INS-1E cytokine-induced death, ATP luminescence, 48 h; normalised: neutral wells 0, positive control 100; actives 0.1% (n = 20,000); AID 488910; protection from cytokine-induced ATP loss, % at 10 µM;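 active = mean replicate protection from cytokine-induced ATP loss at least 50% and at least 75% of replicates each reaching 50%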
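Assay system: INS-1E rat insulinoma cells. Amount: 8000 cells per well. Medium: phenol-red-free RPMI with 5% fetal bovine serum. Reagent: IL-1β, TNF-α and IFN-γ cytokine mix. Doses: one compound concentration, pin transfer. Schedule: 48 h co-treatment, 10 min post-lysis read. Detection: CellTiter-Glo luminescence measuring cellular ATP.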
T cruzi HTS = inhibitors of intracellular Trypanosoma cruzi; actives 4.9% (n = 22,000); AID 651903; activity score (inhibition), % at 5.01 µM; intracellular Trypanosoma cruzi in host cells, plate reader; in the data active = activity score above about 55%;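 also: parasites and compound incubated about four days before reading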
A1 apoptosis 2 = blocks A1, raising caspase activity | MEF A1-2A-BIM cells, caspase-Glo luminescence, 3 h; percent of clofoctol response, DMSO zero | caspase activation, % (no concentration beside the values) | 24,000 tested, under 10 active | AID 2465; in the data active = caspase activation above about 5.9%
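Evaluation: Caspase-3/7 activity from luminescence increase | Assay system: A1-2A-BIM mouse embryonic fibroblasts | Quantity: 2500 MEF cells/well | Medium: RPMI-1640 plus 10% FBS | Detection: Caspase-Glo 3/7 luminescence, 1 h at room temperature | Dosing: 50 nL compound per well, pinned | Timing: Cells settled overnight, compound exposure 3 h at 37 °C, 5% CO2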
Large screens that a line does not name were inactive. Shown is part of a subset that was picked to be rich in hits.

Cc1noc(C)c1S(=O)(=O)Nc1ccc2c(c1)C(=O)N([C@H](C)CO)C[C@H](C)[C@H](CN(C)Cc1ccc(C(=O)Nc3ccccc3N)cc1)O2	T cruzi HTS 79.0 (no result: A1 apoptosis 2)
C[C@H](CO)N1C[C@H](C)[C@H](CN(C)S(=O)(=O)c2ccc(Cl)cc2)Oc2c(NC(=O)Nc3ccccc3)cccc2C1=O	none (no result: A1 apoptosis 2)
CC(C)NC(=O)Nc1ccc2c(c1)C(=O)N([C@H](C)CO)C[C@@H](C)[C@H](CN(C)Cc1ccc3c(c1)OCO3)OCCCC[C@H](C)O2	none (no result: INS-1E ATP HTS, T cruzi HTS)
COc1ccc(S(=O)(=O)N(C)C[C@H]2Oc3ccc(NS(=O)(=O)c4ccc(Cl)cc4)cc3CC(=O)N([C@H](C)CO)C[C@H]2C)cc1	T cruzi HTS 67.3 (no result: A1 apoptosis 2)
C[C@H](CO)N1C[C@H](C)[C@@H](CN(C)C(=O)Nc2ccc(C(F)(F)F)cc2)Oc2c(NC(=O)c3ccncc3)cccc2C1=O	none
C[C@@H]1CCCCO[C@H](CN(C)Cc2ccc(C(F)(F)F)cc2)[C@@H](C)CN([C@H](C)CO)C(=O)c2cc(NC(=O)Nc3ccc(C(F)(F)F)cc3)ccc2O1	T cruzi HTS 70.7
Cc1ccc(S(=O)(=O)Nc2ccc3c(c2)C(=O)N([C@H](C)CO)C[C@H](C)[C@H](CN(C)C(=O)Nc2ccc(C(F)(F)F)cc2)O3)cc1	none (no result: INS-1E ATP HTS)
C[C@H](CO)N1C[C@H](C)[C@H](CN(C)Cc2ccc(Cl)c(Cl)c2)Oc2c(NC(=O)c3cnccn3)cccc2C1=O	none (no result: A1 apoptosis 2)
C[C@@H]1CCCCO[C@H](CN(C)Cc2ccccc2)[C@@H](C)CN([C@H](C)CO)C(=O)c2cc(NC(=O)Nc3ccc(C(F)(F)F)cc3)ccc2O1	T cruzi HTS 71
O=C(CCCCCC(=O)N/N=C/c1c[nH]c2ccccc12)NO	INS-1E ATP HTS 90.7 (no result: A1 apoptosis 2)
C[C@@H]1CN([C@@H](C)CO)C(=O)c2cc(NC(=O)Nc3ccccc3)ccc2O[C@@H](C)CCCCO[C@@H]1CN(C)Cc1ccc(C(F)(F)F)cc1	none (no result: INS-1E ATP HTS, T cruzi HTS)
C[C@@H]1CN([C@@H](C)CO)C(=O)c2cc(NC(=O)C3CCCCC3)ccc2O[C@@H](C)CCCCO[C@@H]1CN(C)S(=O)(=O)c1ccc(F)cc1	none (no result: INS-1E ATP HTS, T cruzi HTS)
C[C@H](CO)N1C[C@H](C)[C@@H](CN(C)CC2CCCC2)OCc2cn(nn2)CCCC1=O	none (no result: INS-1E ATP HTS, A1 apoptosis 2)
COc1ccc(CN(C)C[C@H]2Oc3ccc(NC(=O)NC(C)C)cc3CC(=O)N([C@@H](C)CO)C[C@H]2C)cc1	none
C[C@@H]1CN([C@H](C)CO)C(=O)Cc2cc(NS(=O)(=O)c3ccccc3)ccc2O[C@@H]1CN(C)Cc1ccc(C(F)(F)F)cc1	T cruzi HTS 59
C[C@H](CO)N1C[C@H](C)[C@H](CN(C)C(=O)Nc2ccccc2)Oc2ncc(C#Cc3ccccc3)cc2C1=O	none (no result: INS-1E ATP HTS)
Cc1ccc(S(=O)(=O)Nc2ccc3c(c2)C(=O)N([C@@H](C)CO)C[C@H](C)[C@H](CN(C)Cc2ccc(Cl)c(Cl)c2)O3)cc1	T cruzi HTS 14 (no result: INS-1E ATP HTS)
Cc1noc(C)c1S(=O)(=O)N(C)C[C@H]1OCCCC[C@@H](C)Oc2ccc(NC(=O)Nc3ccc(C(F)(F)F)cc3)cc2C(=O)N([C@H](C)CO)C[C@@H]1C	T cruzi HTS 69.6
C[C@@H]1CCCCO[C@H](CN(C)Cc2ccccc2)[C@@H](C)CN([C@H](C)CO)C(=O)c2cc(NC(=O)Nc3ccc(F)cc3)ccc2O1	none
Cc1cccc(CN(C)C[C@@H]2OCc3cnnn3CCCC(=O)N([C@H](C)CO)C[C@@H]2C)c1	none (no result: INS-1E ATP HTS, A1 apoptosis 2)
C[C@@H]1CN([C@@H](C)CO)C(=O)c2cccc(NC(=O)c3ccncc3)c2O[C@@H]1CN(C)Cc1ccc2c(c1)OCO2	none
C[C@@H]1CN([C@@H](C)CO)C(=O)c2cc(NS(=O)(=O)c3ccccc3)ccc2O[C@H]1CN(C)S(=O)(=O)c1ccccc1	none
C[C@H](CO)N1C[C@H](C)[C@H](CN(C)S(=O)(=O)c2ccc(Cl)cc2)Oc2c(NC(=O)CCCCCC(=O)Nc3ccccc3N)cccc2C1=O	T cruzi HTS 73.7
Cc1noc(C)c1S(=O)(=O)Nc1ccc2c(c1)CC(=O)N([C@H](C)CO)C[C@H](C)[C@H](CN(C)Cc1ccc(C(=O)Nc3ccccc3N)cc1)O2	T cruzi HTS 75.5 (no result: A1 apoptosis 2)
COc1ccc(S(=O)(=O)Nc2ccc3c(c2)CC(=O)N([C@H](C)CO)C[C@H](C)[C@H](CN(C)S(=O)(=O)c2ccc(Cl)cc2)O3)cc1	none
C[C@@H]1CN([C@@H](C)CO)C(=O)Cc2cc(NC(=O)Nc3ccc(F)cc3)ccc2O[C@H]1CN(C)Cc1ccc(Cl)c(Cl)c1	none (no result: INS-1E ATP HTS, T cruzi HTS)
Cc1noc(C)c1S(=O)(=O)Nc1ccc2c(c1)CC(=O)N([C@@H](C)CO)C[C@H](C)[C@H](CN(C)Cc1ccc(C(=O)Nc3ccccc3N)cc1)O2	none (no result: INS-1E ATP HTS, T cruzi HTS)
C[C@@H]1CN([C@H](C)CO)C(=O)Cc2cc(NS(=O)(=O)c3cn(C)cn3)ccc2O[C@H]1CN(C)C(=O)NC1CCCCC1	none (no result: A1 apoptosis 2)
C[C@@H]1CN([C@@H](C)CO)C(=O)Cc2cc(NS(=O)(=O)c3ccc(Cl)cc3)ccc2O[C@@H]1CN(C)S(=O)(=O)c1ccccc1	none
COc1ccc(CN(C)C[C@@H]2Oc3c(NS(=O)(=O)c4cccs4)cccc3C(=O)N([C@H](C)CO)C[C@@H]2C)cc1	none
C[C@H]1CCCCO[C@@H](CN(C)C)[C@@H](C)CN([C@@H](C)CO)C(=O)c2cc(NC(=O)Cc3ccccc3)ccc2O1	none (no result: INS-1E ATP HTS, T cruzi HTS)
Cc1ccc(S(=O)(=O)Nc2ccc3c(c2)C(=O)N([C@@H](C)CO)C[C@H](C)[C@@H](CN(C)S(=O)(=O)c2ccc(Cl)cc2)OCCCC[C@@H](C)O3)cc1	none (no result: INS-1E ATP HTS, T cruzi HTS)
C[C@H]1CN([C@@H](C)CO)C(=O)c2cccc(NS(=O)(=O)c3ccc(Cl)cc3)c2O[C@@H]1CN(C)Cc1ccc(-c2ccccc2)cc1	none
Cc1noc(C)c1NC(=O)N(C)C[C@H]1Oc2c(NC(=O)c3ccncc3)cccc2C(=O)N([C@@H](C)CO)C[C@H]1C	none
C[C@H]1CN([C@@H](C)CO)C(=O)c2cccc(NC(=O)Nc3ccc(F)cc3)c2O[C@@H]1CN(C)Cc1ccc(-c2ccccc2)cc1	none
Cc1noc(C)c1S(=O)(=O)Nc1ccc2c(c1)C(=O)N([C@H](C)CO)C[C@H](C)[C@@H](CN(C)C(=O)Nc1ccc(C(F)(F)F)cc1)OCCCC[C@@H](C)O2	T cruzi HTS 58.0 (no result: A1 apoptosis 2)
Cc1noc(C)c1S(=O)(=O)Nc1ccc2c(c1)C(=O)N([C@H](C)CO)C[C@H](C)[C@H](CN(C)C(=O)Nc1ccc(C(F)(F)F)cc1)OCCCC[C@@H](C)O2	T cruzi HTS 58.1 (no result: A1 apoptosis 2)
C[C@@H]1CN([C@H](C)CO)C(=O)Cc2cc(NC(=O)CCCCCC(=O)Nc3ccccc3N)ccc2O[C@@H]1CN(C)Cc1ccc(Oc2ccccc2)cc1	none
C[C@@H]1CN([C@H](C)CO)C(=O)Cc2cc(NC(=O)Nc3ccc(C(F)(F)F)cc3)ccc2O[C@@H]1CN(C)Cc1ccc(C(F)(F)F)cc1	T cruzi HTS 68.0
C[C@@H]1CN([C@H](C)CO)C(=O)c2cccc(NC(=O)Nc3ccc4c(c3)OCO4)c2O[C@H]1CN(C)C(=O)Nc1ccc2c(c1)OCO2	none
C[C@@H]1CCCCO[C@@H](CN(C)Cc2ccc(Cl)c(Cl)c2)[C@@H](C)CN([C@H](C)CO)C(=O)c2cc(NC(=O)C3CCCCC3)ccc2O1	T cruzi HTS 87.9 (no result: A1 apoptosis 2)
C[C@H]1CN([C@@H](C)CO)C(=O)c2cccc(NC(=O)Nc3ccc(F)cc3)c2O[C@H]1CN(C)Cc1ccccc1	none
C[C@H](CO)N1C[C@H](C)[C@H](CN(C)C(=O)Nc2ccc3c(c2)OCO3)OCCCC[C@H](C)Oc2ccc(NC(=O)Nc3ccc(C(F)(F)F)cc3)cc2C1=O	none (no result: INS-1E ATP HTS, T cruzi HTS)
Cc1ccc(S(=O)(=O)Nc2ccc3c(c2)CC(=O)N([C@H](C)CO)C[C@H](C)[C@H](CN(C)S(=O)(=O)c2ccc(Cl)cc2)O3)cc1	none (no result: A1 apoptosis 2)
C[C@H](CO)N1C[C@H](C)[C@@H](CN(C)C(=O)C2CCCCC2)OCCCC[C@H](C)Oc2ccc(NC(=O)c3ccncc3)cc2C1=O	none (no result: INS-1E ATP HTS, T cruzi HTS)
